H69AR inhibit: proliferation blockers of H69AR lung cancer cells, primary screen, cell-based, human, 86K library; viability, % at 10 µM; AID 598, 2007; 6% of 85,000 active; H69AR lung tumor viability, ATP luminescence, 72 h; hits give low values;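 active = viability at or below 40%; inactive = viability above 40%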;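 note: multidrug resistant small cell line overexpressing MRP-1 efflux transporter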
HUVEC prolif 384: inhibitors of HUVEC proliferation, primary screen, cell-based, 384-well; CellTiter-Glo luminescence, 72 h; hits give low values; viability, % at 10 µM (by protocol); 1.1% of 86,000 active; AID 648, 2007;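 active = viability at or below 30%; inactive = viability above 30%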
Fibroblast inh: antiproliferative effect on LL 47 fibroblasts – human, LL 47 cells, CellTiter-Glo luminescence, primary screen; LL 47 human lung fibroblast viability, ATP luminescence; hits give low values; viability, % at 10 µM; 1.1% of 85,000 active;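 active = viability at or below 50% in the single dose screen; inactive = viability above 50%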;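 note: compound exposure lasted 72 h before the ATP readout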
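Test system: LL 47 human lung fibroblasts; Quantity: 1,150 cells/well; Buffer or medium: IMEM plus 15% FBS; Dosing: tenfold compound dosing solution, DMSO at 0.1%; Timing: overnight cell rest, 72 h compound treatment at 37 °C; Detection: ATP-based CellTiter-Glo luminescent readout; Read-out basis: viability percentage against median untreated-cell control; Controls: cell-only wells, no compound.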
PTEN del growth: growth suppression of PTEN-null HCT116, primary screen, cell-based, CellTiter-Glo. HCT116 PTEN-null viability, 60 h; hits give low values. viability, % at 10 µM. 1.2% of 140,000 active;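 active = viability at or below a set limit, 4 SD under the median of all tested compounds, cut at about 3.7% in these data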;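 note: PTEN knockout HCT116 line with beta catenin targeted HCT116 as companion control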
bCat KO growth: primary screen for growth suppressors in beta-catenin knockout HCT116 cells (colon tumor, human). HCT116 beta-catenin knockout viability, CellTiter-Glo, 60 h; hits give low values. viability, % at 10 µM. 1.5% of 140,000 active. AID 818, 2007;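 active = viability at or under a set limit, the compound median less 4 SD, cut at about 6% in these data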
A number is an active result; i = inactive; nt = no result given. Shown is part of a subset that was picked to be rich in hits.

SMILES	H69AR inhibit	HUVEC prolif 384	Fibroblast inh	PTEN del growth	bCat KO growth
Cn1c(=O)[nH]c(=O)c2c1nc(N1CCOCC1)n2CCN1CCOCC1	i	i	i	i	i
Clc1ccc2c(N/N=C/c3ccc(Br)cc3)ccnc2c1	nt	nt	nt	1.3	1.5
COc1cccc(NC(=O)COC(=O)c2c3c(nc4ccccc24)CCC(C)C3)c1 (centres undefined)	23	i	i	1.4	1.7
COc1cc(C2=NOC(C(=O)NCc3ccc(F)cc3)C2)cc(OC)c1OC (centres undefined)	nt	nt	nt	i	i
CCc1cc2ccc(C)cc2nc1SCC(=O)N1CCN(C(=O)c2ccco2)CC1	36.3	i	i	i	i
N/C(Cc1ccc([N+](=O)[O-])cc1)=N\OC(=O)c1ccc(Br)cc1	nt	nt	nt	i	i
CCOC(=O)N1CCC(NC(=O)c2cc(C(=O)NC3CCCC3)ccc2CO)CC1	i	i	i	i	i
Oc1ccc(N=C/C=C/c2cccc(Br)c2)cc1-c1nc2ccccc2s1	nt	nt	nt	i	5.1
COc1ccc2[nH]c3nc(SCc4nnc(-c5ccc(C)cc5)o4)nnc3c2c1	18.3	i	i	i	i
COc1ccc(-n2cc(-c3ccccc3)c3c(N4CCN(CCO)CC4)ncnc32)cc1	i	30	i	i	i
COCCOC(=O)c1[nH]c2c(c1C)C(=O)CC(c1ccccc1)C2 (centres undefined)	39	i	i	i	i
O=C(NCCc1ccccc1)c1cccc([N+](=O)[O-])c1	nt	nt	nt	i	i
O=C(Cc1ccccc1)NC(NCCc1ccccc1)C(Cl)(Cl)Cl (centres undefined)	nt	nt	nt	i	i
CCOC(=O)C1=C(O)c2ccccc2C(=O)/C1=C\c1ccc(CC)cc1	nt	nt	nt	i	i
Cn1c(C2CCCN2C(=O)OC(C)(C)C)n[nH]c1=S (centres undefined)	1.8	i	i	i	i
CCc1ccc(C2C(C#N)=C(N)C(C#N)(C#N)C3=CCC(C(C)(C)C)CC32)cc1 (centres undefined)	i	2.3	i	i	i
CN(C(=O)COc1ccccc1C(=O)NCCOc1ccccc1)c1ccccc1	nt	nt	nt	3.5	3.5
Brc1ccc(Oc2ncc(CN3CCOCC3)s2)cc1	nt	nt	nt	i	i
[O-][N+]1=c2ccc(Nc3ccccc3)cc2=NC12CCCCC2	1.2	4.6	13	1.1	1.6
Cn1c2ccccc2c(=O)c2c(=O)n(C3CCCCCC3)c(C3CCCCC3)nc21	nt	nt	nt	2.5	5.2
O=C(Cn1nnc2ccccc2c1=O)NCCc1ccc(F)cc1	nt	nt	nt	i	i
Oc1ccc(Br)cc1-c1nc2cnccn2c1NC1CCCC1	i	i	i	1.9	1.3
COc1nc(Nc2nc3ccccc3c(=O)[nH]2)nc2ccc(C)cc12	13.9	2.6	6.7	nt	nt
CNC(=O)c1ccc(-c2sc3nc(N4CCOCC4)c4c(c3c2N)CC(C)(C)OC4)o1	i	i	i	i	i
CCc1nnc(NC(=O)c2ccc3c(c2)C(=O)N(C(C)(C)C)C3=O)s1	39	i	i	i	i
SMILES	H69AR inhibit	HUVEC prolif 384	Fibroblast inh	PTEN del growth	bCat KO growth
O=C(CSCCN1C(=O)c2ccccc2C1=O)Nc1ccc2ccccc2c1	nt	nt	nt	i	i
CC(=O)SC(C[N+](=O)[O-])c1cn(C(C)=O)c2ccccc12 (centres undefined)	2.3	i	2.6	i	i
CN(C)CCC(=O)NCC1OCCc2ccccc21 (centres undefined)	i	i	i	i	i
CCOc1ccc(C(=O)C(CN2CCOCC2)c2ccccc2)cc1 (centres undefined)	nt	nt	nt	2.7	3.1
Cc1nn(Cc2c(F)c(F)c(F)c(F)c2F)c(C)c1NC(=O)c1ccc(COc2ccc(F)cc2)o1	nt	nt	nt	i	i
CCOC(=O)c1[nH]c2ccc(OC)cc2c1NC(=O)C(C)N1CCC2(CC1)OCCO2 (centres undefined)	i	i	i	i	i
COn1c(C)c(C(C)=O)c2c3no[n+]([O-])c3ccc21	nt	nt	nt	i	i
CC(=O)OC[C@H]1O[C@@H](O/N=C/C[C@@H]2C=C[C@H](OC(C)=O)[C@@H](COC(C)=O)O2)[C@H](OC(C)=O)[C@@H](OC(C)=O)[C@@H]1OC(C)=O	nt	nt	nt	i	i
COc1ccc2[nH]c3nc(SCC(=O)Nc4ccc5c(c4)OCO5)nnc3c2c1	nt	nt	nt	i	i
CCOC(=O)N1CCC(NC(=O)c2ccc3c(c2)N(C)CCS3)CC1	37	i	i	i	i
Cc1ccc(-n2c(=O)c3c4c(sc3n3c(C)nnc23)COC(C(C)C)C4)cc1 (centres undefined)	i	i	i	nt	nt
Cc1ccc2c(c1)cc(CN(Cc1ccco1)C(=O)COc1ccccc1)c1nnnn12	38	i	i	i	i
CN1CCc2c(sc3c2C(=O)NC(c2cccs2)N3)C1 (centres undefined)	i	i	i	i	i
Cc1c(Cl)cccc1NC(=O)CCCN1C(=O)CCC1=O	i	i	i	i	i
O=C(CSc1nnc(-c2ccccc2)c(-c2ccccc2)n1)NCc1ccco1	20	i	i	i	i
Cc1c(Cl)cccc1N/C(SCC(=O)N1CCCCCC1)=C(/C#N)c1nc2ccccc2s1	nt	nt	nt	1.6	1.7
COc1ccc(CNC(=O)C2CC(c3cccc(OC)c3)=NO2)cc1 (centres undefined)	i	i	i	i	i
COc1ccccc1NC(=O)C(NC(=O)OC(C)(C)C)C(C)OCc1ccccc1 (centres undefined)	nt	nt	nt	i	i
Cc1cc(C)c(NC(=O)c2ccc(CN3CCc4ccccc4C3)cc2)c(C)c1	nt	nt	nt	i	i
c1ccc(Nc2cccc(Nc3ccccc3)c2)cc1	nt	nt	nt	i	i
COc1ccc(C(=O)NC(NC(=O)c2ccc(OC)c(OC)c2)c2ccccc2F)cc1OC	nt	nt	nt	i	i
O=Cc1c(Sc2ccccc2)nc2ccccn2c1=O	2.6	i	i	i	i
Cc1cc2nc(C3CCN(Cc4nnnn4Cc4cccs4)CC3)[nH]c2cc1C	15	i	i	i	i
Cc1ccc(NC(=O)c2oc3ccc(S(=O)(=O)N4CCOCC4)cc3c2C)cc1C	37	i	i	i	i
COc1ccc(OC)c(C(=O)COC(=O)c2ccc(C)o2)c1	i	i	i	i	i
SMILES	H69AR inhibit	HUVEC prolif 384	Fibroblast inh	PTEN del growth	bCat KO growth
CCOc1cc(Cl)c(NC(C)=O)cc1OCC	nt	nt	nt	i	i
Cc1cccc2c1NC(=O)/C2=C\C(=O)c1cccs1	2.1	28.6	6.1	2.2	4.9
Cc1ccc(C)c(N2CCN(C(=O)Cc3cn(C)c4ccccc34)CC2)c1	i	i	i	i	i
NC(=O)CCC(NS(=O)(=O)c1ccc(Cl)cc1)C(=O)NCc1ccccc1 (centres undefined)	nt	nt	nt	i	i
O=C1c2ccccc2C2=Nc3ccccc3SC(c3ccc(Cl)cc3)C12 (centres undefined)	nt	nt	nt	3.3	3.7
S=C(Nc1ccccc1)Nc1nc2ccccc2n1CCOc1ccc(Cl)cc1	nt	nt	nt	0.9	1.1
CSc1nnc2n(-c3ccc(C)cc3)c(=O)c3c4c(sc3n12)COC(C(C)C)C4 (centres undefined)	36.2	i	36.6	i	i
CC1=CC(C)C2(CO)COC(c3cccnc3)C1C2C (centres undefined)	nt	nt	nt	i	i

Bioassay records from PubChem BioAssay.
